# Reference: ChEMBL document CHEMBL1144404, “Aminoimidazolylmethyluracil analogues as potent inhibitors of thymidine phosphorylase and their bioreductive nitroimidazolyl prodrugs” (J Med Chem, 2005)
# B1: Thymidine phosphorylase (Homo sapiens), P19971 (protein)
# chain: MAALMTPGTGAPPAPGDFSGEGSQGLPDPSPEPKQLPELIRMKRDGGRLSEADIRGFVAAVVNGSAQGAQIGAMLMAIRLRGMDLEETSVLTQALAQSGQQLEWPEAWRQQLVDKHSTGGVGDKVSLVLAPALAACGCKVPMISGRGLGHTGGTLDKLESIPGFNVIQSPEQMQVLLDQAGCCIVGQSEQLVPADGILYAARDVTATVDSLPLITASILSKKLVEGLSALVVDVKFGGAAVFPNQEQARELAKTLVGVGASLGLRVAAALTAMDKPLGRCVGHALEVEEALLCMDGAGPPDLRDLVTTLGGALLWLSGHAGTQAQGAARVAAALDDGSALGRFERMLAAQGVDPGLARALCSGSPAERRQLLPRAREQEELLAPADGTVELVRALPLALVLHELGAGRSRAGEPLRLGVGAELLVDVGQRLRRGTPWLRVHRDGPALSGPQSRALQEALVLSDRAPFAAPSPFAELVLPPQQ
# B2: Thymidine phosphorylase (Escherichia coli K-12), P07650 (protein)
# chain: MFLAQEIIRKKRDGHALSDEEIRFFINGIRDNTISEGQIAALAMTIFFHDMTMPERVSLTMAMRDSGTVLDWKSLHLNGPIVDKHSTGGVGDVTSLMLGPMVAACGGYIPMISGRGLGHTGGTLDKLESIPGFDIFPDDNRFREIIKDVGVAIIGQTSSLAPADKRFYATRDITATVDSIPLITASILAKKLAEGLDALVMDVKVGSGAFMPTYELSEALAEAIVGVANGAGVRTTALLTDMNQVLASSAGNAVEVREAVQFLTGEYRNPRLFDVTMALCVEMLISGKLAKDDAEARAKLQAVLDNGKAAEVFGRMVAAQKGPTDFVENYAKYLPTAMLTKAVYADTEGFVSEMDTRALGMAVVAMGGGRRQASDTIDYSVGFTDMARLGDQVDGQRPLAVIHAKDENNWQEAAKAVKAAIKLADKAPESTPTVYRRISE
# Tests used:
# [1] = substrate: O=c1[nH]c(=O)n([C@H]2C[C@H](O)[C@@H](CO)O2)cc1[N+](=O)[O-]; assay: Michaelis-Menten constant against human thymidine phosphorylase
# Outline: (§1)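 Recombinant human TP expressed in V79 Chinese hamster cells, 0.065 absorbance unit per assay. Continuous spectrophotometric assay at 355 nm, 25 °C, 0.1 M phosphate buffer pH 7.4, 0.2 mL total volume, with 5-nitro-2'-deoxyuridine as substrate; kinetic constants from initial rates.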
# [2] = substrate: O=c1[nH]c(=O)n([C@H]2C[C@H](O)[C@@H](CO)O2)cc1[N+](=O)[O-]; assay: Vmax against human thymidine phosphorylase; outline: as §1
# [3] = substrate: O=c1[nH]c(=O)n([C@H]2C[C@H](O)[C@@H](CO)O2)cc1[N+](=O)[O-]; assay: Michaelis-Menten constant against Escherichia coli thymidine phosphorylase
# Outline: (§2)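 Continuous UV assay at 355 nm and 25 °C in 0.2 mL of 0.1 M potassium phosphate pH 7.4, using recombinant E. coli TP (ca. 0.00883 units per assay) added to start the reaction. Substrate is thymidine or 5-nitro-2'-deoxyuridine; phosphorolysis to 5-nitrouracil followed (εM 13300 M-1 cm-1 for substrate).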
# [4] = substrate: O=c1[nH]c(=O)n([C@H]2C[C@H](O)[C@@H](CO)O2)cc1[N+](=O)[O-]; assay: (§3) Vmax against Escherichia coli thymidine phosphorylase; outline: as §2
# [5] = substrate: Cc1cn([C@H]2C[C@H](O)[C@@H](CO)O2)c(=O)[nH]c1=O; assay: as §3; outline: as §2
Protein,Km [1],Vmax [2],Km [3],Vmax [4],Vmax [5]
B1,160 µM,0.0086 mM/min,,,
B2,,,230 µM,0.013 mM/min,1.15 mM/min
